Reference: ChEMBL document CHEMBL1124702, “Synthesis and pharmacological evaluation of a series of dibenzo[a,d]cycloalkenimines as N-methyl-D-aspartate antagonists” (J Med Chem, 1990)

Assays:
[1] = target: Glutamate NMDA receptor; test: Inhibition of N-methyl-D-aspartate glutamate receptor (NMDA receptor) from homogenized rat brain membrane, using [3H]-MK-801 as a radioligand
Method in brief: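 Male Sprague-Dawley rat (200-300 g) cortical membranes, washed and preincubated 20 min at 23 °C in 5 mM Tris-HCl pH 7.4. Duplicate aliquots (ca. 0.75 mg protein) incubated 60 min at 23 °C with displacer plus [3H]-(+)-10 added as 100 µL of 50 nM stock. Filter-bound radioactivity counted by liquid scintillation; Ki reported.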

[2] = target: T1, Glutamate NMDA receptor (Rattus norvegicus) (UniProt P35439+Q00959+Q00960+Q00961+Q62645+Q8VHN2+Q9R1M7); test: Antagonistic activity against N-methyl-D-aspartate glutamate receptor from rat cortical slice; assay type: functional
Method in brief: (§1)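 Greased-gap recording of NMDA-induced population depolarizations in rat cortical slices. An NMDA concentration-response curve was run, then repeated with antagonist present. Apparent Kb = antagonist concentration/(CR-1), with CR taken at the midpoint of the control curve. If the curve flattened, a lower antagonist concentration was tried. Failing that, the threshold concentration giving significant antagonism was used.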

[3] = system: Mus musculus; test: Inhibition of N-Methyl-D,L-aspartate induced convulsions in mice following 500 mg/kg i.p.; assay type: functional; details: ip, route intraperitoneal
[4] = target: T1, Glutamate NMDA receptor (Rattus norvegicus); test: Antagonistic activity against N-methyl-D-aspartate glutamate receptor from rat cortical slice was determined (expt.1); assay type: functional; method in brief: as §1
[5] = target: T1, Glutamate NMDA receptor (Rattus norvegicus); test: Antagonistic activity against N-methyl-D-aspartate glutamate receptor from rat cortical slice was determined (expt.2); assay type: functional; method in brief: as §1
[6] = system: Mus musculus; test: Tested for inhibition of convulsions induced by N-Methyl-D,L-aspartate (NMDLA), after sc administration of a dose of […] in mice; assay type: functional; details: route subcutaneous
Method in brief: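 Test drug given iv 15 min before the convulsant. NMDLA given at 500 mg/kg, sc or ip. Separately, NMDA given sc at 400 mg/kg. Anticonvulsant ED50 determined.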

Structure (SMILES)	Ki [1]	Kb [2]	further results
O[C@H]1c2ccccc2C2NC1c1ccccc12 (stereo not given in full)	7.75 µM	2.79 µM	
CC12NC(c3ccccc31)[C@@H](O)c1ccccc12 (stereo in doubt; 120) [listing 1 of 2 here]	0.21 µM		
COc1ccc2c(c1)C1(C)NC2Cc2ccccc21 (stereo in doubt; 83) [listing 1 of 2 here]		0.23 µM	
OC12NC(Cc3ccccc31)Cc1ccccc12	57 µM		
NC(=O)CC12NC(Cl)(Cc3ccccc31)c1ccccc12 (stereo not given)	> 90 µM		
OCC12NC(Cc3ccccc31)c1ccccc12 (stereo not given)	0.35 µM		
OCC(O)[C@]12NC(Cc3ccccc31)c1ccccc12 (stereo not given in full)	0.32 µM		
CCN1C2Cc3ccccc3C1c1ccccc12 (stereo not given)	24 µM		
CCOC(=O)CC12NC(O)(Cc3ccccc31)c1ccccc12 (stereo not given)	3.6 µM		
c1ccc(SCC23NC(Cc4ccccc42)c2ccccc23)cc1 (stereo not given)	73 µM		
CC12c3ccccc3CC(c3ccccc31)N2O (stereo not given)	19 µM	45.6 µM	
CC12NC(Cc3ccc(F)cc31)c1ccccc12 (stereo not given)	0.03 µM	0.38 µM	
CCCCc1ccc2c(c1)C1(C)NC(C2)c2ccccc21 (stereo not given)	1.25 µM		
CN1C2CCc3ccccc3C1(O)c1ccccc12 (stereo not given)	> 100 µM		
CC12NC(Cc3ccccc31)Cc1ccc(Cl)cc12 (stereo not given)	0.11 µM	0.68 µM	
CN1C2Cc3ccccc3C1(C)c1ccccc1C2	1.2 µM		
CC12NC(Cc3ccccc31)c1cc(O)ccc12 (stereo in doubt; 106) [listing 1 of 2 here]	0.049 µM		
CC12NC(Cc3ccccc31)c1ccc(O)cc12 (stereo not given)	0.023 µM	0.13 µM	ED50 [3]: 0.43 mg/kg
CCOC(=O)C(O)[C@]12NC(Cc3ccccc31)c1ccccc12 (stereo not given in full)	0.39 µM		
CC12NC(Cc3ccccc31)c1ccc(Cl)cc12 (single isomer, unassigned; (+)) [listing 1 of 2 here]	0.006 µM		
CC12NC(c3ccccc31)[C@H](O)c1ccccc12 (stereo not given in full)	2.7 µM		
CCOC(=O)CC12c3ccccc3CC(O)(c3ccccc31)N2O (stereo not given)	> 4500 µM		
CC12NC(Cc3ccc(Cl)cc31)c1ccccc12 (single isomer, unassigned; (-))		0.56 µM	
CC12NC(c3ccccc31)[C@@H](O)c1ccccc12 (stereo in doubt; (+)120) [listing 1 of 2 here]		0.25 µM	

Structure (SMILES)	Ki [1]	Kb [2]	further results
Cc1ccc2c(c1)C1(C)NC(C2)c2ccccc21 (stereo not given)	0.034 µM	0.38 µM	ED50 [3]: 0.53 mg/kg
COc1ccc2c(c1)C1(C)NC(C2)c2ccccc21 (stereo not given)	0.046 µM		
c1ccc2c(c1)CC1NC2c2ccccc21 (stereo not given)	22.6 µM		
COc1ccc2c(c1)C1(C)NC2Cc2ccccc21 (stereo in doubt; 83) [listing 2 of 2 here]	0.036 µM		ED50 [3]: 0.77 mg/kg
CN1C2CCc3ccccc3C1(C)c1ccccc12 (stereo not given)	8.8 µM		
COc1ccc2c(c1)C1Cc3ccccc3C2(C)N1 (stereo not given)	0.033 µM	0.13 µM	
CC12NC(Cc3ccccc31)c1cc(O)ccc12 (stereo in doubt; 106) [listing 2 of 2 here]		0.24 µM	
CC12NC(Cc3ccc(O)cc31)c1ccccc12 (stereo not given)	0.018 µM		Kb [4]: 0.24 µM; Kb [5]: 0.51 µM
CN1C2Cc3ccccc3C1(O)c1ccccc1C2	290 µM		
CC12NC(Cc3ccccc31)c1ccc(Br)cc12 (stereo not given)	0.18 µM	0.46 µM	
COc1ccc2c(c1)CC1NC2(C)c2ccccc21 (stereo not given)	0.61 µM		
OCCC12NC(Cc3ccccc31)c1ccccc12 (stereo not given)	0.26 µM		
CC12NC(c3ccccc31)[C@@H](F)c1ccccc12 (stereo not given in full)	0.011 µM	0.23 µM	ED50 [3]: 1.27 mg/kg
CC12NC(Cc3ccc(Cl)cc31)c1ccccc12 (stereo in doubt; 64) [listing 1 of 2 here]		0.067 µM	
CC12NC(Cc3ccc(N)cc31)c1ccccc12 (stereo not given)	0.027 µM		
CCCC12NC(Cc3ccccc31)c1ccccc12 (stereo not given)	8.6 µM		
CN1C2(C)Cc3ccccc3C1(C)c1ccccc12 (stereo not given)	0.71 µM		
CC12NC(Cc3ccc(CO)cc31)c1ccccc12 (stereo not given)	0.137 µM	0.27 µM	ED50 [3]: 1.19 mg/kg
CC12NC(c3ccccc31)[C@@H](O)c1ccccc12 (single isomer, unassigned; (-))	0.302 µM		
CN1C2(C)Cc3ccccc3C1(C)c1ccccc1C2	8.7 µM		
CC12NC(Cc3ccccc31)c1cc(O)ccc12 (single isomer, unassigned; (-))	0.761 µM		
OCCC12NC(Cl)(Cc3ccccc31)c1ccccc12 (stereo not given)	0.28 µM		
CCOC(=O)CC12NC(Cc3ccccc31)c1ccccc12 (stereo not given)	0.55 µM		
FCCC12NC(Cc3ccccc31)c1ccccc12 (stereo not given)	0.174 µM	0.23 µM	

Structure (SMILES)	Ki [1]	Kb [2]	further results
c1ccc2c(c1)CC1NC2(C2SCCCS2)c2ccccc21 (stereo not given)	> 10 µM		
c1ccc2c(c1)CC1Cc3ccccc3C2N1	5.1 µM		
CC12NC(O)(Cc3ccccc31)c1ccccc12 (stereo not given)	0.077 µM	0.66 µM	
CC12NC(Cc3ccc(Br)cc31)c1ccccc12 (single isomer, unassigned; (+)) [listing 1 of 2 here]		0.5 µM	
CC12NC(Cc3ccc(F)cc31)c1ccc(F)cc12 (stereo not given)	0.031 µM	0.32 µM	
CC12NC(F)(Cc3ccccc31)c1ccccc12 (stereo not given)	0.93 µM		
C[C@]12N[C@H](Cc3ccccc31)Cc1ccccc12	0.139 µM	0.31 µM	
OCCN1C2Cc3ccccc3C1c1ccccc12 (stereo not given)	71 µM		
CC12NC(Cc3ccc(I)cc31)c1ccccc12 (stereo not given)	0.011 µM	0.51 µM	
C=CC12NC(Cc3ccccc31)c1ccccc12 (stereo not given)	0.087 µM	0.32 µM	
O=C(O)CC12NC(O)(Cc3ccccc31)c1ccccc12 (stereo not given)	280 µM		
CC12NC(Cc3ccccc31)c1ccc(Cl)cc12 (stereo in doubt; 63) [listing 1 of 2 here]	0.084 µM		
COc1ccc2c(c1)C1(C)NC2Cc2ccccc21 (stereo in doubt; (-)-83)	0.102 µM		
CC12NC(Cc3ccc(Br)cc31)c1ccccc12 (stereo in doubt; 88) [listing 1 of 2 here]	0.08 µM		ED50 [3]: 1.25 mg/kg; ED50 [6]: 1.42 mg/kg
CC12NC(Cc3ccc(N=[N+]=[N-])cc31)c1ccccc12 (stereo not given)	0.14 µM		
CC12NC(Cc3ccc(Br)cc31)c1ccccc12 (stereo in doubt; 88) [listing 2 of 2 here]		0.9 µM	
COc1ccc2c(c1)C1(C)NC2Cc2ccccc21 (single isomer, unassigned; (+))	0.025 µM		
CN1C2Cc3ccccc3C1c1ccccc12 (stereo not given)	12 µM		
CC12NC(Cc3ccc(Br)cc31)c1ccccc12 (single isomer, unassigned; (-))	0.113 µM		
CC12NC(c3ccccc31)[C@@H](O)c1ccccc12 (stereo in doubt; 120) [listing 2 of 2 here]		0.28 µM	
OCCC12NC(O)(Cc3ccccc31)c1ccccc12 (stereo not given)	0.074 µM	2.1 µM	
CC12NC(Cc3ccc(Cl)cc31)c1ccccc12 (stereo in doubt; 64) [listing 2 of 2 here]	0.011 µM		
CC12NC(Cc3cc(O)ccc31)c1ccccc12 (stereo not given)	0.277 µM	0.51 µM	
CC12NC(Cc3ccccc31)c1ccc(Cl)cc12 (stereo in doubt; (-)-63) [listing 1 of 2 here]		0.56 µM	

Structure (SMILES)	Ki [1]	Kb [2]	further results
CN1C2Cc3ccccc3C1c1ccccc1C2	57 µM		
CC12NC(Cc3ccccc31)c1cc(O)ccc12 (stereo in doubt; (+)-106) [listing 1 of 2 here]	0.023 µM		ED50 [3]: 0.97 mg/kg
CC12NC(Cc3ccccc31)c1ccc(Cl)cc12 (single isomer, unassigned; (+)) [listing 2 of 2 here]		0.08 µM	
NC(=O)CC12NC(O)(Cc3ccccc31)c1ccccc12 (stereo not given)	6.4 µM		
O=C(O)C(O)[C@]12NC(Cc3ccccc31)c1ccccc12 (stereo not given in full)	> 1000 µM		
CN1C2Cc3ccccc3C1(C)c1ccccc12 (stereo not given)	0.61 µM		
O[C@@H]1c2ccccc2C2NC1c1ccccc12 (stereo not given in full)	110 µM	9.6 µM	
CCC12NC(Cc3ccccc31)Cc1ccccc12	0.12 µM	0.29 µM	
ClCCC12NC(Cl)(Cc3ccccc31)c1ccccc12 (stereo not given)	53 µM		
CC12NC(Cc3ccc(SC(F)(F)F)cc31)c1ccccc12 (stereo not given)	17 µM		
CC12NC(Cc3ccccc31)c1ccc(Cl)cc12 (stereo in doubt; 63) [listing 2 of 2 here]		1.66 µM	
CC12NC(c3ccccc31)[C@@H](O)c1ccccc12 (stereo in doubt; (+)120) [listing 2 of 2 here]	0.092 µM		ED50 [3]: 0.35 mg/kg
CC12NC(Cc3ccc(Br)cc31)c1ccccc12 (single isomer, unassigned; (+)) [listing 2 of 2 here]	0.006 µM		
FCC12NC(Cc3ccccc31)c1ccccc12 (stereo not given)	0.16 µM	0.72 µM	ED50 [3]: 2.55 mg/kg
CC12NC(Cc3ccc(-c4ccccc4)cc31)c1ccccc12 (stereo not given)	0.032 µM	0.26 µM	ED50 [3]: 7.76 mg/kg
CCC12c3ccccc3CC(Cc3ccccc31)N2C	2.04 µM		
[O-][S+](CC12NC(Cc3ccccc31)c1ccccc12)c1ccccc1 (stereo not given)	> 160 µM		
CCC12NC(Cc3ccccc31)c1ccccc12 (stereo not given)	0.045 µM	0.59 µM	
CC12NC(Cc3ccccc31)c1ccc(Cl)cc12 (stereo in doubt; (-)-63) [listing 2 of 2 here]	0.3 µM		
O=C(O)CC12NC(Cl)(Cc3ccccc31)c1ccccc12 (stereo not given)	> 4500 µM		
CN1C2CCc3ccccc3C1c1ccccc12 (stereo not given)	2.6 µM		
CC12NC(Cc3ccccc31)c1cc(O)ccc12 (stereo in doubt; (+)-106) [listing 2 of 2 here]		0.14 µM	
